Format in all cases: functional
In test [1] the test system is Pseudomonas aeruginosa. Kind of test: Antimicrobial activity against Ceftazidime resistant Pseudomonas aeruginosa isolates by broth microdilution method. Summed up:
(§1)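 Nonduplicate, nonurine, drug-resistant clinical isolates collected from 40 US hospitals, October 2005 to March 2008. MICs determined by CLSI reference broth microdilution. The cephalosporin was tested alone and with tazobactam fixed at 4 μg/ml. Comparators were tested by the same method. P. aeruginosa ATCC 27853 served as quality control, with ranges of 0.25 to 1 μg/ml for both regimens.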

Test [2] deals with Pseudomonas aeruginosa. The test can be described thus: Antimicrobial activity against tobramycin resistant Pseudomonas aeruginosa isolates by broth microdilution method. Summed up: as §1
Test [3] deals with Pseudomonas aeruginosa. The test can be described thus: Antimicrobial activity against drug resistant Pseudomonas aeruginosa isolates by broth microdilution method. Summed up:
as §1

In test [4] the test system is Pseudomonas aeruginosa. The test can be described thus: Antimicrobial activity against multidrug resistant Pseudomonas aeruginosa isolates by broth microdilution method. Summed up: as §1
Test [5] has as its system Pseudomonas aeruginosa. The test can be described thus: Antimicrobial activity against imipenem resistant Pseudomonas aeruginosa isolates by broth microdilution method. Summed up: as §1
The test system of test [6] is Pseudomonas aeruginosa. Kind of test: Antimicrobial activity against piperacillin-tazobactam resistant Pseudomonas aeruginosa isolates by broth microdilution method. Summed up:
as §1

Molecules are shown by their SMILES. Values after ≈ are worked out from the molar mass of the structure shown.

Regarding `C[C@@H](O)[C@H]1C(=O)N2C(C(=O)O)=C(S[C@@H]3CN[C@H](C(=O)N(C)C)C3)[C@H](C)[C@H]12` [MEROPENEM], the MIC50 in the test on Pseudomonas aeruginosa [1] is 4 µg/mL (≈ 10.4 µM); against Pseudomonas aeruginosa [2], 16 µg/mL (≈ 41.7 µM); against Pseudomonas aeruginosa [3], 8 µg/mL (≈ 20.9 µM); against Pseudomonas aeruginosa [4], 16 µg/mL (≈ 41.7 µM); against Pseudomonas aeruginosa [5], 16 µg/mL (≈ 41.7 µM); in the test with Pseudomonas aeruginosa [6] it was 2 µg/mL. In addition, the MIC90 came to 32 µg/mL (≈ 83.4 µM) in the test on Pseudomonas aeruginosa [1]; 128 µg/mL (≈ 334 µM) in the test with Pseudomonas aeruginosa [2]; 32 µg/mL (≈ 83.4 µM) against Pseudomonas aeruginosa [3]; 128 µg/mL (≈ 334 µM) in the test on Pseudomonas aeruginosa [4]; 32 µg/mL (≈ 83.4 µM) in the test on Pseudomonas aeruginosa [5]; 32 µg/mL with Pseudomonas aeruginosa [6].

On to `O=C(O)c1cn(C2CC2)c2cc(N3CCNCC3)c(F)cc2c1=O` [CIPROFLOXACIN], for which the MIC50 against Pseudomonas aeruginosa [1] turned out to be 2 µg/mL (≈ 6.04 µM); in the test with Pseudomonas aeruginosa [2], 32 µg/mL (≈ 96.6 µM); against Pseudomonas aeruginosa [4] it was 32 µg/mL (≈ 96.6 µM); in the test on Pseudomonas aeruginosa [5], 8 µg/mL (≈ 24.1 µM); with Pseudomonas aeruginosa [6], 1 µg/mL. For the same compound, the MIC90 with Pseudomonas aeruginosa [1] is 32 µg/mL (≈ 96.6 µM); against Pseudomonas aeruginosa [2], 128 µg/mL (≈ 386 µM); against Pseudomonas aeruginosa [4], 64 µg/mL (≈ 193 µM); in the test with Pseudomonas aeruginosa [5], 64 µg/mL (≈ 193 µM); in the test with Pseudomonas aeruginosa [6], 32 µg/mL.

With `CC(C)(O/N=C(\C(=O)N[C@@H]1C(=O)N2C(C(=O)[O-])=C(C[n+]3ccccc3)CS[C@H]12)c1csc(N)n1)C(=O)O` [CEFTAZIDIME], the MIC50 in the test on Pseudomonas aeruginosa [1] was found to be 16 µg/mL (≈ 29.3 µM); against Pseudomonas aeruginosa [3] it was 16 µg/mL (≈ 29.3 µM); with Pseudomonas aeruginosa [4], 64 µg/mL (≈ 117 µM); against Pseudomonas aeruginosa [5], 16 µg/mL (≈ 29.3 µM); in the test on Pseudomonas aeruginosa [6], 32 µg/mL. Also, the MIC90 was 64 µg/mL (≈ 117 µM) against Pseudomonas aeruginosa [1]; 128 µg/mL (≈ 234 µM) against Pseudomonas aeruginosa [3]; 256 µg/mL (≈ 468 µM) with Pseudomonas aeruginosa [4]; 128 µg/mL (≈ 234 µM) with Pseudomonas aeruginosa [5]; 128 µg/mL in the test with Pseudomonas aeruginosa [6].

As for `NC[C@H]1O[C@H](O[C@H]2[C@H](O)[C@@H](O[C@H]3O[C@H](CO)[C@@H](O)[C@H](N)[C@H]3O)[C@H](N)C[C@@H]2N)[C@H](N)C[C@@H]1O` [TOBRAMYCIN], the MIC50 was 1 µg/mL (≈ 2.14 µM) against Pseudomonas aeruginosa [1]; 32 µg/mL (≈ 68.4 µM) in the test on Pseudomonas aeruginosa [2]; 2 µg/mL (≈ 4.28 µM) in the test on Pseudomonas aeruginosa [3]; 128 µg/mL (≈ 274 µM) in the test with Pseudomonas aeruginosa [4]; 1 µg/mL (≈ 2.14 µM) in the test on Pseudomonas aeruginosa [5]; 1 µg/mL in the test on Pseudomonas aeruginosa [6]. For the same compound, the MIC90 against Pseudomonas aeruginosa [1] was 4 µg/mL (≈ 8.56 µM); in the test with Pseudomonas aeruginosa [2], 128 µg/mL (≈ 274 µM); against Pseudomonas aeruginosa [3] it was 128 µg/mL (≈ 274 µM); in the test on Pseudomonas aeruginosa [4], 256 µg/mL (≈ 548 µM); against Pseudomonas aeruginosa [5] it was 64 µg/mL (≈ 137 µM); with Pseudomonas aeruginosa [6], 4 µg/mL.

Consider `CO/N=C(\C(=O)N[C@@H]1C(=O)N2C(C(=O)[O-])=C(C[N+]3(C)CCCC3)CS[C@H]12)c1csc(N)n1` [CEFEPIME], for which the MIC50 in the test on Pseudomonas aeruginosa [1] worked out at 256 µg/mL (≈ 533 µM); against Pseudomonas aeruginosa [3] it was 16 µg/mL (≈ 33.3 µM); against Pseudomonas aeruginosa [4], 16 µg/mL (≈ 33.3 µM); in the test with Pseudomonas aeruginosa [5] it was 8 µg/mL (≈ 16.6 µM); in the test on Pseudomonas aeruginosa [6], 16 µg/mL. Moreover, the MIC90 is 256 µg/mL (≈ 533 µM) against Pseudomonas aeruginosa [1]; 64 µg/mL (≈ 133 µM) with Pseudomonas aeruginosa [3]; 64 µg/mL (≈ 133 µM) with Pseudomonas aeruginosa [4]; 32 µg/mL (≈ 66.6 µM) with Pseudomonas aeruginosa [5]; 32 µg/mL with Pseudomonas aeruginosa [6].

For `C[C@@H](O)[C@H]1C(=O)N2C(C(=O)O)=C(SCCNC=N)C[C@H]12` [IMIPENEM ANHYDROUS], the MIC50 came out at 64 µg/mL (≈ 214 µM) in the test with Pseudomonas aeruginosa [1]; 128 µg/mL (≈ 428 µM) in the test on Pseudomonas aeruginosa [2]; 8 µg/mL (≈ 26.7 µM) against Pseudomonas aeruginosa [3]; 16 µg/mL (≈ 53.4 µM) in the test with Pseudomonas aeruginosa [4]; 16 µg/mL (≈ 53.4 µM) against Pseudomonas aeruginosa [5]; 64 µg/mL with Pseudomonas aeruginosa [6]. The MIC90 in the test on Pseudomonas aeruginosa [1] is 256 µg/mL (≈ 855 µM); against Pseudomonas aeruginosa [2], 256 µg/mL (≈ 855 µM); in the test on Pseudomonas aeruginosa [3], 32 µg/mL (≈ 107 µM); against Pseudomonas aeruginosa [4], 128 µg/mL (≈ 428 µM); against Pseudomonas aeruginosa [5], 32 µg/mL (≈ 107 µM); in the test with Pseudomonas aeruginosa [6], 256 µg/mL. In the test on Pseudomonas aeruginosa [5], the MIC was 16 µg/mL (≈ 53.4 µM).

Consider `C[C@H]1COc2c(N3CCN(C)CC3)c(F)cc3c(=O)c(C(=O)O)cn1c23.C[C@H]1COc2c(N3CCN(C)CC3)c(F)cc3c(=O)c(C(=O)O)cn1c23.O` [LEVOFLOXACIN], for which the MIC50 in the test with Pseudomonas aeruginosa [1] turned out to be 4 µg/mL; against Pseudomonas aeruginosa [2], 32 µg/mL; against Pseudomonas aeruginosa [3], 8 µg/mL; with Pseudomonas aeruginosa [4], 32 µg/mL; in the test with Pseudomonas aeruginosa [5] it was 16 µg/mL; in the test with Pseudomonas aeruginosa [6], 4 µg/mL. In addition, the MIC90 in the test with Pseudomonas aeruginosa [1] came to 64 µg/mL; in the test on Pseudomonas aeruginosa [2], 128 µg/mL; with Pseudomonas aeruginosa [3], 64 µg/mL; against Pseudomonas aeruginosa [4] it was 128 µg/mL; in the test on Pseudomonas aeruginosa [5], 64 µg/mL; with Pseudomonas aeruginosa [6], 64 µg/mL.

On to `Cn1c(N)c(NC(=O)NCCN)c[n+]1CC1=C(C(=O)O)N2C(=O)[C@@H](NC(=O)/C(=N\OC(C)(C)C(=O)[O-])c3nsc(N)n3)[C@H]2SC1` [CEFTOLOZANE], for which the MIC50 with Pseudomonas aeruginosa [1] is 4 µg/mL (≈ 6 µM); in the test with Pseudomonas aeruginosa [2], 2 µg/mL (≈ 3 µM); against Pseudomonas aeruginosa [3], 2 µg/mL (≈ 3 µM); with Pseudomonas aeruginosa [4], 2 µg/mL (≈ 3 µM); against Pseudomonas aeruginosa [5] it was 2 µg/mL (≈ 3 µM); in the test with Pseudomonas aeruginosa [6], 2 µg/mL. Moreover, the MIC90 in the test with Pseudomonas aeruginosa [1] is 16 µg/mL (≈ 24 µM); in the test with Pseudomonas aeruginosa [2], 64 µg/mL (≈ 96 µM); against Pseudomonas aeruginosa [3] it was 2 µg/mL (≈ 3 µM); against Pseudomonas aeruginosa [4] it was above 64 µg/mL; against Pseudomonas aeruginosa [5] it was 8 µg/mL (≈ 12 µM); with Pseudomonas aeruginosa [6] it was 8 µg/mL.

(Values after ChEMBL document CHEMBL1212785, “In vitro potency of CXA-101, a novel cephalosporin, against Pseudomonas aeruginosa displaying various resistance phenotypes, including multidrug resistance” (2010).)
